What was measured:
[1] = target: Mitogen-activated protein kinase 11 (Homo sapiens) (UniProt Q15759); assay: Inhibition of human recombinant p38beta at 500 nM in presence of ATP by radiometric assay relative to control
[2] = target: Serine/threonine-protein kinase PAK 3 (Homo sapiens) (UniProt O75914); assay: Inhibition of human recombinant PAK3 at 500 nM in presence of ATP by radiometric assay relative to control
[3] = target: Serine/threonine-protein kinase PAK 6 (Homo sapiens) (UniProt Q9NQU5); assay: Inhibition of human recombinant PAK6 at 500 nM in presence of ATP by radiometric assay relative to control
[4] = target: T1, Activin receptor type-1 (Homo sapiens) (UniProt Q04771); assay: Inhibition of human recombinant ALK2 at 15 nM in presence of ATP by radiometric assay relative to control
T1 sequence (whole entry): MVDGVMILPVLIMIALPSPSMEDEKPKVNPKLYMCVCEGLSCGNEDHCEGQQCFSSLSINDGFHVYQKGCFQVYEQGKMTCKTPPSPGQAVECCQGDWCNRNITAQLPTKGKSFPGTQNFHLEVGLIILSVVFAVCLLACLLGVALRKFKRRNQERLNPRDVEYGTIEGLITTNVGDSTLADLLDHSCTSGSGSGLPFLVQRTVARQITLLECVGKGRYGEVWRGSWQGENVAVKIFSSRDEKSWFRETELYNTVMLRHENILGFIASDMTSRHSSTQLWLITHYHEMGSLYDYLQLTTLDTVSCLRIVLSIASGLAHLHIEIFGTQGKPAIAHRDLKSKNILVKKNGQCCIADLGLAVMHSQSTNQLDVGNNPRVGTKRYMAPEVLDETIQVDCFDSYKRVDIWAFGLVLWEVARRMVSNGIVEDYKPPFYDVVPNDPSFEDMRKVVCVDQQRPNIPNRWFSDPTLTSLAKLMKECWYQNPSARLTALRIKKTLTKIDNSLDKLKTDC
How it was run: (§1)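 Panel of 327 recombinant human kinases, each assayed in vitro by radiometric activity assay in duplicate at a single inhibitor concentration per compound, chosen with reference to its ULK1 inhibition. Activity remaining was expressed as percent of vehicle control, and percent inhibition was calculated as 100 minus percent activity remaining.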

[5] = target: 5'-AMP-activated protein kinase catalytic subunit alpha-1 (Homo sapiens) (UniProt Q13131); assay: Inhibition of human recombinant AMPKa1 at 15 nM related to control ULK1; how it was run: as §1
[6] = target: Non-receptor tyrosine-protein kinase TYK2 (Homo sapiens) (UniProt P29597); assay: Inhibition of human recombinant TYK2 at 15 nM related to control ULK1
[7] = target: Dual specificity protein kinase CLK3 (Homo sapiens) (UniProt P49761); assay: Inhibition of human recombinant CLK3 at 40 nM in presence of ATP by radiometric assay relative to control
Sequence of Dual specificity protein kinase CLK3 (Homo sapiens) (P49761 whole entry, looked up): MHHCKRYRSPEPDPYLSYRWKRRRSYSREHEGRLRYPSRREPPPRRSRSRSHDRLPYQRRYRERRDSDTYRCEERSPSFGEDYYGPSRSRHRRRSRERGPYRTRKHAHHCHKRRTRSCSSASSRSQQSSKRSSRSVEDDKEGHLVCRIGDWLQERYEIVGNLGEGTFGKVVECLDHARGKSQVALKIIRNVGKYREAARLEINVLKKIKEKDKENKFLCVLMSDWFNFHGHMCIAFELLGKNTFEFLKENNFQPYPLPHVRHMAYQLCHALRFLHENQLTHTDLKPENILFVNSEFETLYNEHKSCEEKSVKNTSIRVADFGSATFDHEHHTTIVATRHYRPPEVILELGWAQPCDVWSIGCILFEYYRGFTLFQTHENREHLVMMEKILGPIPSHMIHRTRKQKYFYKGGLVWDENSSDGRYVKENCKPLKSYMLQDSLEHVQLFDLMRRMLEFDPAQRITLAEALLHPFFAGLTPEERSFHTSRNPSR

[8] = target: Vascular endothelial growth factor receptor 1 (Homo sapiens) (UniProt P17948); assay: Inhibition of human recombinant FLT1 at 40 nM in presence of ATP by radiometric assay relative to control
Sequence of Vascular endothelial growth factor receptor 1 (Homo sapiens) (P17948 whole entry): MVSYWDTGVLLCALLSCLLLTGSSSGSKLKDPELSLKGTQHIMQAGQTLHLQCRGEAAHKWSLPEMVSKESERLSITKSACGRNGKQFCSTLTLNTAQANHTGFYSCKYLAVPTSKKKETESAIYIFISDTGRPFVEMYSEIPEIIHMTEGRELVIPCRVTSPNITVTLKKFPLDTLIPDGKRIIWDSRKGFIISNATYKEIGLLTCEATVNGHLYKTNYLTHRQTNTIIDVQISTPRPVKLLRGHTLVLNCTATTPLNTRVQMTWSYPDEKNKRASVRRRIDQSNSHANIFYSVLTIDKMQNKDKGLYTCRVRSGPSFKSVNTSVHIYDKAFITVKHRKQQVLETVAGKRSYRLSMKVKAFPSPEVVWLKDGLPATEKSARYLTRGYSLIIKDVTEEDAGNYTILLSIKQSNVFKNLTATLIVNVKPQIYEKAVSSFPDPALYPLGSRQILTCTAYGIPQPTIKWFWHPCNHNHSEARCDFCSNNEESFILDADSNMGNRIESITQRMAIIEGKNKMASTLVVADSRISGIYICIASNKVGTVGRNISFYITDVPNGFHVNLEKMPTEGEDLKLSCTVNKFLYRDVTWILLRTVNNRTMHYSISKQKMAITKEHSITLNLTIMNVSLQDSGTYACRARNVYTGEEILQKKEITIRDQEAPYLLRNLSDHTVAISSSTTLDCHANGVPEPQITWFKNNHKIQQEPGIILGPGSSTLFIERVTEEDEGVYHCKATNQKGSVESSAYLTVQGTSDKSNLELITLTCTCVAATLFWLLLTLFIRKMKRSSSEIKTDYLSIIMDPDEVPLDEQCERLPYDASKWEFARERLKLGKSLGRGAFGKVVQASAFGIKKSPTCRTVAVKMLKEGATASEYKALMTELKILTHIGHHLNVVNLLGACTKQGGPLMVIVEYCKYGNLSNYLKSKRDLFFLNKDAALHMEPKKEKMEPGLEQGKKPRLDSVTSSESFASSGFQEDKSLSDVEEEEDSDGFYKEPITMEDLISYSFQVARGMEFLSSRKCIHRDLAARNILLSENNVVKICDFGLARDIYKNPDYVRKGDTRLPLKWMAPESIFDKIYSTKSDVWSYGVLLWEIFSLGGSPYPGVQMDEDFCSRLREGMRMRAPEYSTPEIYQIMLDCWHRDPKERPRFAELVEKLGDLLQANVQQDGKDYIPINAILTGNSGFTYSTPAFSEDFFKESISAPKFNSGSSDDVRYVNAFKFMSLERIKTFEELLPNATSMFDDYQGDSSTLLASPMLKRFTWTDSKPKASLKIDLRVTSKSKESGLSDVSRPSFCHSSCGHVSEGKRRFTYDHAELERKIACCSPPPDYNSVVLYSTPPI

[9] = target: T2, Muscle, skeletal receptor tyrosine-protein kinase (Homo sapiens) (UniProt O15146); assay: Inhibition of human recombinant MUSK at 40 nM in presence of ATP by radiometric assay relative to control
T2 sequence (whole entry): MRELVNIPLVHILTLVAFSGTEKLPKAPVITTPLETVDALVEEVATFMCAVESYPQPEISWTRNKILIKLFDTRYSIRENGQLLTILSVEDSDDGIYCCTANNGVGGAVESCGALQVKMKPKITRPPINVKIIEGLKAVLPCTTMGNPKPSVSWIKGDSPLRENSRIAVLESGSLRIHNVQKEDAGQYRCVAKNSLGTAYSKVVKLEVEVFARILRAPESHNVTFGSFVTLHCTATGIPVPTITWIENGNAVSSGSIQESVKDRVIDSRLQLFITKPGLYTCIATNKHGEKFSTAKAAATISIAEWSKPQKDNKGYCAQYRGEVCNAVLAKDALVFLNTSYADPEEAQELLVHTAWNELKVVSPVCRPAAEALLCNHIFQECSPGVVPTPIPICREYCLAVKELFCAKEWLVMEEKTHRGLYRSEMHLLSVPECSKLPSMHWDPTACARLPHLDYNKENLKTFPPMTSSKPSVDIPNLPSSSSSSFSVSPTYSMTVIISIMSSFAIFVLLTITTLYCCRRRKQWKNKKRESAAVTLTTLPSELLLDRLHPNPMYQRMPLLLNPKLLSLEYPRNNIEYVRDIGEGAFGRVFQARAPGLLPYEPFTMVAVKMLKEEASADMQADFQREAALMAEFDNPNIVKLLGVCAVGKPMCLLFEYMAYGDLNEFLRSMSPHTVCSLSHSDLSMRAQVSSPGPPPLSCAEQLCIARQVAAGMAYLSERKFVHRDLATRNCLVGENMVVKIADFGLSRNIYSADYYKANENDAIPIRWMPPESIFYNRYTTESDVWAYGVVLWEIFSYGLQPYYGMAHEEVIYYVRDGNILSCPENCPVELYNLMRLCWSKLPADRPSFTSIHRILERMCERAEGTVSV

[10] = target: [Pyruvate dehydrogenase (acetyl-transferring)] kinase isozyme 4, mitochondrial (Homo sapiens) (UniProt Q16654); assay: Inhibition of human recombinant PDHK4 at 40 nM in presence of ATP by radiometric assay relative to control
Sequence of [Pyruvate dehydrogenase (acetyl-transferring)] kinase isozyme 4, mitochondrial (Homo sapiens) (Q16654 whole entry, looked up): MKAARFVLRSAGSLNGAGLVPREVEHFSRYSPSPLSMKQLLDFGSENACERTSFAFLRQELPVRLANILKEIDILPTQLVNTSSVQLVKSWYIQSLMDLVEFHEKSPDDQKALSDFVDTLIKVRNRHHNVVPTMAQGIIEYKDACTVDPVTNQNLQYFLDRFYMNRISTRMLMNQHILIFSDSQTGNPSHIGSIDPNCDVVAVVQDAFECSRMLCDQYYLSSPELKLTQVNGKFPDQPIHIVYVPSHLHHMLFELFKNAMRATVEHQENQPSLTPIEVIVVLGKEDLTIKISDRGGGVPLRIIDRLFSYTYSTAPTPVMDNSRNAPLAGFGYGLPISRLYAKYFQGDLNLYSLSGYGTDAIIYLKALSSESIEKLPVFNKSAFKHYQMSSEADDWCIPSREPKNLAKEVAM

[11] = target: Platelet-derived growth factor receptor beta (Homo sapiens) (UniProt P09619); assay: Inhibition of human recombinant PDGFRb at 40 nM related to control ULK1
Sequence of Platelet-derived growth factor receptor beta (Homo sapiens) (P09619 whole entry): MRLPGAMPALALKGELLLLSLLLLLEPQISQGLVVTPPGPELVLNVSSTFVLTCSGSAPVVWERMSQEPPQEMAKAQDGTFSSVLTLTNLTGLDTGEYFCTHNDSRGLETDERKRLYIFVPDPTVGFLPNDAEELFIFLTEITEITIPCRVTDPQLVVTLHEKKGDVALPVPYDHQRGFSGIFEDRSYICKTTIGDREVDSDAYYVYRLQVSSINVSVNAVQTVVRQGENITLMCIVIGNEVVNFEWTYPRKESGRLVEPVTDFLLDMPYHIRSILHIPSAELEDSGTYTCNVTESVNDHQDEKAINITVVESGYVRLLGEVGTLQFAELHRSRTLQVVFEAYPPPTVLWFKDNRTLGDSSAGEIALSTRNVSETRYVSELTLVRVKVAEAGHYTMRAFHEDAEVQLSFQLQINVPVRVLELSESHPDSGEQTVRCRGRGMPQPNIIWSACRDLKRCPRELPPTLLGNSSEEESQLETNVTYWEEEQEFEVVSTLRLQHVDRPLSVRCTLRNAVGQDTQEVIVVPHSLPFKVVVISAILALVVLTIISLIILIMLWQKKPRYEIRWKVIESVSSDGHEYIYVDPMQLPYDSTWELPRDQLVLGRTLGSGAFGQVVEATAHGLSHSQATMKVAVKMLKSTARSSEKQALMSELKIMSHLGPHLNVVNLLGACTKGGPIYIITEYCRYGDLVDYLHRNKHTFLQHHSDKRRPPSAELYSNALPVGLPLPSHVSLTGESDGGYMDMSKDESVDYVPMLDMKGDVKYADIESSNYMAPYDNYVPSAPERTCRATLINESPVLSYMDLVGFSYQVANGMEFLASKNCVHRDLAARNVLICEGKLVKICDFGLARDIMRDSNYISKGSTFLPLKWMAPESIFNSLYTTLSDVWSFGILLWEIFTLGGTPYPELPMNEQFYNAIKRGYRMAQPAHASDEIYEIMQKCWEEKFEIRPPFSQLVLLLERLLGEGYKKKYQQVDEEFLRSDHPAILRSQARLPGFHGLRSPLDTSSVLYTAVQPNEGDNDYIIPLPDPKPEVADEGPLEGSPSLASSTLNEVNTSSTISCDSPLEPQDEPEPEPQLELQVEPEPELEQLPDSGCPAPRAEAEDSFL

[12] = target: SRSF protein kinase 1 (Homo sapiens) (UniProt Q96SB4); assay: Inhibition of human recombinant SRPK1 at 40 nM related to control ULK1
Sequence of SRSF protein kinase 1 (Homo sapiens) (Q96SB4 whole entry): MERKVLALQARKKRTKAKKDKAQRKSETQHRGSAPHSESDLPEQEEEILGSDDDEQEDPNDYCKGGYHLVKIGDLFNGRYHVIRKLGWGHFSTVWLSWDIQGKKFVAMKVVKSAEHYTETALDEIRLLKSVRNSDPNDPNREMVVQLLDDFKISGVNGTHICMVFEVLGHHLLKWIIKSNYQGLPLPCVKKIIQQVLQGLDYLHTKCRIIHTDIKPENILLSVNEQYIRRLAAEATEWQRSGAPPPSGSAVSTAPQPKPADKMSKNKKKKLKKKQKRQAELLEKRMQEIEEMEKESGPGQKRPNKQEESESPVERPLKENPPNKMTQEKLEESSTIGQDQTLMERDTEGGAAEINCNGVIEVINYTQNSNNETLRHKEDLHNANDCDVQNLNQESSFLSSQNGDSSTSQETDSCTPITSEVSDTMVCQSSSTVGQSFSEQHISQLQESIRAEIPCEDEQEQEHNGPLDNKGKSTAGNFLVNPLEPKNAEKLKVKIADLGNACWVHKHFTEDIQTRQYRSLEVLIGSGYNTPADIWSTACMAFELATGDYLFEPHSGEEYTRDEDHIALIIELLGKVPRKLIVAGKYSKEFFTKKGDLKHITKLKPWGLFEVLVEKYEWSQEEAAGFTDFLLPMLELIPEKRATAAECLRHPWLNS

[13] = target: T3, Testis-specific serine/threonine-protein kinase 1 (Homo sapiens) (UniProt Q9BXA7); assay: Inhibition of human recombinant TSSK1 at 40 nM related to control ULK1
T3 sequence (whole entry): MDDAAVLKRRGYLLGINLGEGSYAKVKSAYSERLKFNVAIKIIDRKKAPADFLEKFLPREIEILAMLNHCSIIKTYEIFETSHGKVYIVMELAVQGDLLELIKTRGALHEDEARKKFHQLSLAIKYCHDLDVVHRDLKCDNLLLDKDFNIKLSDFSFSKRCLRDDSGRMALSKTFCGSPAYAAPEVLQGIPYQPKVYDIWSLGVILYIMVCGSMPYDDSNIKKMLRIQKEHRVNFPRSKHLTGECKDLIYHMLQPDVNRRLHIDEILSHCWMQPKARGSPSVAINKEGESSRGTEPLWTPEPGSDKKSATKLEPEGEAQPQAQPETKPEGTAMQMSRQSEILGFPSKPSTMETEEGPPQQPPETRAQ

Sequence of Serine/threonine-protein kinase PAK 3 (Homo sapiens) (O75914 whole entry, looked up): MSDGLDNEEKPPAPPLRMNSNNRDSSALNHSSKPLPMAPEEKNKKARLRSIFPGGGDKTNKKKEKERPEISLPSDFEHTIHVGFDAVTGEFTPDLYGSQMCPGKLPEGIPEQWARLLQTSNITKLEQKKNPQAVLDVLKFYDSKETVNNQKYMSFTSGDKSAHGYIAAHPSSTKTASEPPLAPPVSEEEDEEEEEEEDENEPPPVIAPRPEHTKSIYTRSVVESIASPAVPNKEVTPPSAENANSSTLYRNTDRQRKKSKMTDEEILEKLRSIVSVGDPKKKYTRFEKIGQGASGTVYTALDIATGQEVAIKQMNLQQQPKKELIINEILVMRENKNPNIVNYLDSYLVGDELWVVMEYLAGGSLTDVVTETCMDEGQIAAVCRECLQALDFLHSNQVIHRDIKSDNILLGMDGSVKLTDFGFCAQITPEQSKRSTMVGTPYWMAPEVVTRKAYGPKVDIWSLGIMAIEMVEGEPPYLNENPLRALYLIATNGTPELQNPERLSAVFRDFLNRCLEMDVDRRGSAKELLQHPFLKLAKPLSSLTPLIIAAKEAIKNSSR
Sequence of Mitogen-activated protein kinase 11 (Homo sapiens) (Q15759 whole entry): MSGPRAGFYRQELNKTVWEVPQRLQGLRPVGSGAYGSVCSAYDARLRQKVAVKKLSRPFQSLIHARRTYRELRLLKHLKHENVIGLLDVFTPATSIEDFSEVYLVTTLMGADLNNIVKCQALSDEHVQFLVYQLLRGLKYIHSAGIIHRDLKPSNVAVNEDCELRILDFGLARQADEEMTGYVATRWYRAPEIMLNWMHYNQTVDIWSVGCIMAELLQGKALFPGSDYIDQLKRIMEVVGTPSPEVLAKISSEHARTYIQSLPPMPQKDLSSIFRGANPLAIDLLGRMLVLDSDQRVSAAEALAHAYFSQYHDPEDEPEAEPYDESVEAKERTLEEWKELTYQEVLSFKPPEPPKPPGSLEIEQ

In the case of CNC(=O)c1ccccc1Oc1nc(Nc2cc(OC)c(OC)c(OC)c2)ncc1Br, the inhibition [1] is reported as 2%, the inhibition [2] is reported as 9% and the inhibition [3] is reported as 19%.
CC(C)[C@H](NC(=O)c1cc(-c2cnn3cc(-c4ccc(OCCN5CCCCC5)cc4)cnc23)cs1)C(F)(F)F gave an inhibition [4] of 26%, a fold change (FC) [5] of 0.66 and a fold change (FC) [6] of 0.02.
For O=C(N[C@@H](C1CC1)C(F)(F)F)c1cc(-c2cnn3cc(-c4ccc(F)cc4)cnc23)cs1, the inhibition [7] was 0%, the inhibition [8] was 18% and the inhibition [9] was 13%. It also gave an inhibition [10] of 0%, a fold change (FC) [11] of 0.07 and a fold change (FC) [12] of 0.14. For the same compound, the fold change (FC) [13] was 0.

From ChEMBL document CHEMBL5653631, “A Potent and Selective ULK1 Inhibitor Suppresses Autophagy and Sensitizes Cancer Cells to Nutrient Stress” (iScience, 2018)
